Screening data (PubChem BioAssay)
KCC2 mod – KCC2 (human) Cl- transport modulation | Q9H2X9 | KCC2 cells, thallium flux FluoZin-2 fluorescence | B-score of Tl+ flux slope (higher = more flux/activation; lower = inhibition) at 10 µM | 190,000 compounds, 2.2% hits | AID 1456;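 active = thallium flux slope and its plate-corrected score both differing from the plate sample mean at a set confidence after two filtering rounds, in either direction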;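 also: slope of fluorescence scaled to starting intensity during 10 to 20 s after thallium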
hERG protect – hERG (human) protection from proarrhythmic block | activation (rescue from dofetilide block), less the hit threshold, % at 10 µM | Q12809 | CHO-hERG, FluxOR thallium flux, dofetilide IC70 present | 310,000 compounds, 0.51% hits;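 active = activation above the mean of controls blocked by dofetilide plus 5 SD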;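 also: thallium influx through hERG after potassium depolarization seen as dye fluorescence rise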
KCNQ1 block – human KCNQ1 channel inhibition; CHO-K1 KCNQ1, FluxOR thallium flux fluorescence; stronger effect = higher value; B-score at 10 µM; 310,000 compounds, 1.3% hits; AID 2642;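 active = compounds whose thallium flux B-score, printed positive for inhibition, exceeds three library SD while starting fluorescence stays within three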;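 also: channel opened by potassium depolarization with thallium stimulus after 20 min compound exposure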
KCNQ1 pot – potentiators or activators of human KCNQ1 potassium channel; 310,000 compounds, 0.35% hits; AID 2648; B-score at 10 µM; CHO-K1 KCNQ1, thallium flux FluxOR fluorescence; stronger effect = higher value;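 active = fluorescence ratio B-score, a plate-corrected score, at least three library SD, with initial intensity B-score within 5 SD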
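Assay system: stable KCNQ1 CHO-K1 line; medium: assay buffer, equal DMSO in all wells; timing: 90 min dye loading and 20 min compound exposure, both at room temperature; technique: kinetic FluxOR thallium fluorescence, 10-s 1-Hz baseline, 110-s post-stimulus read; read-out basis: B score of baseline-normalized fluorescence ratio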
KCNK3 block – human KCNK3 channel inhibition, primary screen | CHO-KCNK3 thallium flux, FluxOR fluorescence; stronger effect = lower value | O14649 | 340,000 compounds, 0.84% hits | B-score at 10 µM;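 active = B-score under library mean minus 4 SD, starting fluorescence ratio at most library mean plus 5 SD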;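 also: more negative B-score means stronger inhibition of thallium flux through KCNK3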
KCNK9 block – inhibitors of human KCNK9 two-pore domain potassium channel; Q9NPC2; HEK293 KCNK9, FluxOR thallium flux fluorescence; stronger effect = lower value; B-score at 10 µM; 310,000 compounds, 1.2% hits; AID 488922;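 active = ratio B-score over 3 SD below the library mean, with starting fluorescence within 5 SD of its mean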;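 also: negative B-score means less thallium flux so channel inhibition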
Target sequence (Q9NPC2 whole entry, looked up, the tested form may be a part): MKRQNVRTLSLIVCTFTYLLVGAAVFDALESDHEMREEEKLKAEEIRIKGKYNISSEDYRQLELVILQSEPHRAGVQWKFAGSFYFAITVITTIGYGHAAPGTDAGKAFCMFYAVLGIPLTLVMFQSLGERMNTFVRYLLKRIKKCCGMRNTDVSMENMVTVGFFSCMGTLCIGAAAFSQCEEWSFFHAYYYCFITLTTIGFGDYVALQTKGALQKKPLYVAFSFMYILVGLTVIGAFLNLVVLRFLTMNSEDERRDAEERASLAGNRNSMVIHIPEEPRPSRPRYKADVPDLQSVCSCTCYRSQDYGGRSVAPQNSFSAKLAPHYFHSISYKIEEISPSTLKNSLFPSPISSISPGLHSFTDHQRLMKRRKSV
* marks the source's active call; other numbers are inactive results. Most compounds without a hit are left out; they make up all but 4.1% or so of the library.

Screening COc1cc(/C=C/c2nc(N)nc(-c3ccccc3O)n2)cc(OC)c1OC returned KCC2 mod -0.026, hERG protect -13, KCNQ1 block inactive, KCNQ1 pot inactive, KCNK3 block inactive and KCNK9 block -7.7*.
For O=C(CSc1cccc[n+]1[O-])c1cc2ccccc2o1 the results were KCC2 mod 7.2*, hERG protect -2, KCNQ1 block inactive, KCNQ1 pot inactive, KCNK3 block inactive and KCNK9 block inactive.
Screening O=C(CCn1c(=O)oc2ccccc21)Nc1nc2ccccc2s1 returned hERG protect -11, KCNQ1 block inactive, KCNQ1 pot inactive, KCNK3 block inactive and KCNK9 block -7.2*.
CCOC(=O)c1cnc(SC)nc1Sc1ccccc1Cl was read as KCC2 mod -0.74, hERG protect -10, KCNQ1 block 6*, KCNQ1 pot inactive, KCNK3 block inactive and KCNK9 block inactive.
`COC(=O)c1ccsc1NC(=O)c1cccc(OC)c1` gave KCC2 mod -0.81, hERG protect -15, KCNQ1 block inactive, KCNQ1 pot inactive, KCNK3 block inactive and KCNK9 block inactive.
COc1ccc(CCNC(=O)CN2C(=O)NC(C)(c3ccc([N+](=O)[O-])cc3)C2=O)cc1 (centres undefined) was read as KCC2 mod 0.011, hERG protect -14, KCNQ1 block inactive, KCNQ1 pot inactive, KCNK3 block inactive and KCNK9 block inactive.
`Cc1cccc(OCC(=O)Nc2cc(NC(=O)COc3cccc(C)c3C)cc(C(=O)O)c2)c1C` gave hERG protect -8, KCNQ1 block inactive, KCNQ1 pot inactive, KCNK3 block inactive and KCNK9 block inactive.
Cc1cccc(-c2n[nH]c(=S)n2Cc2ccccc2)c1 was read as KCC2 mod 2.3, hERG protect -10, KCNQ1 block inactive, KCNQ1 pot inactive, KCNK3 block inactive and KCNK9 block inactive.
C/C(=N\Nc1nc2c(s1)CCCC2)c1ccc(Cl)cc1 was read as hERG protect -6, KCNQ1 block 6*, KCNQ1 pot inactive, KCNK3 block inactive and KCNK9 block inactive.
Screening CN(C)/C=C1\NC(=S)N(c2ccccc2)C1=O returned KCC2 mod 1, hERG protect -4, KCNQ1 block inactive, KCNQ1 pot inactive, KCNK3 block inactive and KCNK9 block inactive.
CN(C)c1cccc(C(=O)OCC(=O)Nc2ccccc2Cl)c1 was read as KCC2 mod -0.47, hERG protect -7, KCNQ1 block inactive, KCNQ1 pot inactive, KCNK3 block inactive and KCNK9 block inactive.
Screening C/C(N)=C(/C#N)C(=O)COC(=O)c1cc(-c2cccc3ccccc23)nc2ccccc12 returned KCC2 mod -1, hERG protect -9, KCNQ1 block 6*, KCNQ1 pot inactive, KCNK3 block inactive and KCNK9 block inactive.
Screening CN1C(=O)[C@@H]2[C@@H]3C[C@@H]([C@H]4ON=C(c5ccc(Cl)cc5)[C@@H]34)[C@@H]2C1=O returned KCC2 mod 0.72, hERG protect -5, KCNQ1 block inactive, KCNQ1 pot inactive, KCNK3 block inactive and KCNK9 block inactive.
COC(=O)c1ccc(CSc2nc3cc(Cl)ccc3s2)o1 was read as KCC2 mod 0.32, hERG protect -1, KCNQ1 block inactive, KCNQ1 pot inactive, KCNK3 block inactive and KCNK9 block inactive.
CCCOc1cc(N(CC)CC)ccc1/C=C(/C#N)c1nc2ccc(C)cc2[nH]1 was read as KCC2 mod -0.83, hERG protect -18, KCNQ1 block inactive, KCNQ1 pot inactive, KCNK3 block inactive and KCNK9 block -11*.
`Cc1cc(F)ccc1S(=O)(=O)Nc1c(C)n(C)n(-c2ccccc2)c1=O` gave KCC2 mod -0.72, hERG protect -13, KCNQ1 block inactive, KCNQ1 pot inactive, KCNK3 block inactive and KCNK9 block inactive.
For FC(F)(F)c1cccc(NC(=S)NNC(=S)NCc2ccccc2)c1 the results were KCC2 mod 1.7, hERG protect -15, KCNQ1 block 7*, KCNQ1 pot inactive, KCNK3 block inactive and KCNK9 block inactive.
For S=C(NCCc1ccccn1)Nc1cc(Cl)cc(Cl)c1 the results were hERG protect -11, KCNQ1 block 6*, KCNQ1 pot inactive, KCNK3 block inactive and KCNK9 block inactive.
`O=C(Nc1ncc([N+](=O)[O-])s1)c1ccccc1Br` gave hERG protect -13, KCNQ1 block 8*, KCNQ1 pot inactive, KCNK3 block inactive and KCNK9 block inactive.
For O=C(CSc1nc2ccccc2nc1N1CCCCC1)N1CCN(c2ccccc2)CC1 the results were hERG protect -15, KCNQ1 block 6*, KCNQ1 pot inactive, KCNK3 block inactive and KCNK9 block inactive.
For Cc1cc(C(=O)COC(=O)c2n[nH]c(=O)c3ccccc23)c(C)n1C(C)C the results were KCNK3 block inactive.
For CCc1nc(SCC(=O)N2c3ccccc3CC2C)c2c(C)c(C)sc2n1 (centres undefined) the results were KCC2 mod -1.3, hERG protect -13, KCNQ1 block 6*, KCNQ1 pot inactive, KCNK3 block inactive and KCNK9 block inactive.
C/C(=N\NC(=O)CSCc1ccccc1Cl)c1cc(O)ccc1O was read as KCC2 mod -3, hERG protect 4.7*, KCNQ1 block inactive, KCNQ1 pot inactive, KCNK3 block inactive and KCNK9 block inactive.
For CC(=O)c1sc(NC(=O)c2cnc(Cl)c(Cl)c2)nc1C the results were hERG protect -2, KCNQ1 block 9*, KCNQ1 pot inactive, KCNK3 block inactive and KCNK9 block inactive.
For CCOC(=O)C1=C(C)Nc2sc(C(=O)c3ccc(OC)cc3)c(N)c2C1c1ccc(C(=O)OC)cc1 (centres undefined) the results were KCC2 mod 0.36, hERG protect -10, KCNQ1 block inactive, KCNQ1 pot inactive, KCNK3 block inactive and KCNK9 block -6.7*.
`O=C(N/N=C/c1ccc(N2CCOCC2)cc1)c1ccc(O)cc1` gave KCC2 mod -0.5, hERG protect -12, KCNQ1 block inactive, KCNQ1 pot inactive, KCNK3 block inactive and KCNK9 block inactive.
Screening CCOC(=O)c1c(NC(=O)CSc2nnnn2-c2ccc3c(c2)OCO3)sc(C)c1C returned KCC2 mod -0.46, hERG protect -6, KCNQ1 block inactive, KCNQ1 pot inactive, KCNK3 block inactive and KCNK9 block inactive.
`CN(C)CCn1c(=S)[nH]c2ccccc2c1=O` gave KCC2 mod 0.17, hERG protect -10, KCNQ1 block inactive, KCNQ1 pot inactive, KCNK3 block inactive and KCNK9 block inactive.
